Consider 9 compounds from ChEMBL document CHEMBL1147382, “Cytotoxic constituents from Hyptis verticillata” (J Nat Prod, 1993).

In general, LC50 refers to the concentration that kills 50% of the test population. Lower therefore signals greater toxicity.

The nature of series [1]: Toxicity in brine shrimp. It counts as organism-based. As to conditions: artemia, in vivo.
The subject of the next series is P388. Kind of series: Cytotoxicity in mouse P388 cells. The class given is functional. As to conditions: read-out: ED50 (the source's name).
Series [2] is described as follows: Antimitotic activity in rat ASK cells assessed as reversal of astrocyte formation at 100 ug/mL. The class given is functional. In short, it runs like this: (§1)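 Cultured rat glioma (ASK) cells were used, following Swanson et al. The antimitotic read-out was the dose giving 100% reversal of astrocyte conversion. Pure lignans were tested across a range of concentrations.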

A short description of series [3]: Antimitotic activity in rat ASK cells assessed as reversal of astrocyte formation at 20 ug/mL. It counts as functional. In short, it runs like this:
as §1

A short description of series [4]: Antimitotic activity in rat ASK cells assessed as reversal of astrocyte formation at 4 ug/mL. It counts as functional. Put shortly: as §1
Series [5] in a line: Antimitotic activity in rat ASK cells assessed as reversal of astrocyte formation at 0.8 ug/mL. The class given is functional. In short, it runs like this:
as §1

A short description of series [6]: Antimitotic activity in rat ASK cells assessed as reversal of astrocyte formation at 0.16 ug/mL. The class given is functional. Put shortly: as §1
A short description of series [7]: Antimitotic activity in rat ASK cells assessed as reversal of astrocyte formation at 0.032 ug/mL. The class given is functional. Put shortly:
as §1

Series [8] in a line: Antimitotic activity in rat ASK cells assessed as reversal of astrocyte formation at 0.0064 ug/mL. It counts as functional. In short, it runs like this: as §1
A further series relates to A-431. The experiment in a line: Cytotoxicity against human A431 cells. It counts as functional. As to conditions: read-out: ED50 (the source's name).
Series [9] can be described thus: Cytotoxicity against human BC1 cells. As to conditions: read-out: ED50 (the source's name). It counts as functional.
The subject of another series is Col2. The experiment in a line: Cytotoxicity against human Col2 cells. As to conditions: read-out: ED50 (the source's name). The class given is functional.
For another series, the system named is HT. The experiment in a line: Cytotoxicity against human HT cells. It counts as functional. As to conditions: read-out: ED50 (the source's name).
The nature of series [10]: Cytotoxicity against human KBV1 cells. It counts as functional. As to conditions: KB-V1, read-out: ED50 (the source's name).
The next series relates to LNCaP. The experiment in a line: Cytotoxicity against human LNCAP cells. As to conditions: read-out: ED50 (the source's name). The class given is functional.
The next series deals with Lu1. The experiment in a line: Cytotoxicity against human Lu1 cells. It counts as functional. As to conditions: read-out: ED50 (the source's name).
Series [11] is described as follows: Cytotoxicity against human U373 cells. The class given is functional, U-373MG ATCC. As to conditions: U373 MG, read-out: ED50 (the source's name).
In another series the test system is ZR-75-1. Kind of series: Cytotoxicity against human ZR-75-1 cells. It counts as functional. As to conditions: read-out: ED50 (the source's name).
Another series has as its system KB. Kind of series: Cytotoxicity against human KB cells. It counts as functional. As to conditions: read-out: ED50 (the source's name).
Series [12] can be described thus: Antimitotic activity in rat ASK cells assessed as reversal of astrocyte formation at 0.00128 ug/mL. It counts as functional. Put shortly:
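Cultured rat glioma (ASK) cells, run essentially by a previously published astrocyte-formation procedure. Antimitotic potential is scored as the dose needed to give 100% reversal of astrocyte conversion.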

≈ marks a conversion by molar mass, not a printed value.

Compound `COc1cc([C@@H]2c3cc4c(cc3C[C@@H]3COC(=O)[C@H]32)OCO4)cc(OC)c1OC` [ISODEOXYPODOPHYLLOTOXIN] had an LC50 in series [1] above 500 mg/L. Further, the EC50 in the series with P388 was above 20 mg/L; with A-431 it was 6.2 mg/L (≈ 15.6 µM); in series [9], 17.5 mg/L (≈ 43.9 µM); with Col2, 8.9 mg/L (≈ 22.3 µM); in the series with HT, 10.7 mg/L (≈ 26.9 µM); in series [10], 11.5 mg/L (≈ 28.9 µM). Also, the EC50 in the series on LNCaP turned out to be 12 mg/L (≈ 30.1 µM); with Lu1, 15.9 mg/L (≈ 39.9 µM); in series [11], 2.9 mg/L (≈ 7.28 µM); in the series on ZR-75-1 it was 13.2 mg/L (≈ 33.1 µM); in the series with KB it was 6.7 mg/L (≈ 16.8 µM). The Activity is on record as 100% in [2]; 100% in series [3]; 0% in series [4]; 0% in [5]; 0% in [6]; 0% in [7]. Further, the Activity in series [8] is on record as 0%.

Regarding `COc1cc2c(c(OC)c1OC)-c1ccc(OC)c(=O)cc1[C@@H](NC(C)=O)CC2` [COLCHICINE], the Activity is on record as 100% in [2]; 100% in series [3]; 100% in series [4]; 70% in [5]; 0% in series [6]; 0% in [7]. Also, the Activity in [8] and in [12] was 0% throughout.

Compound `COc1cc(-c2c3c(c(O)c4cc5c(cc24)OCO5)COC3=O)cc(OC)c1OC` [DEHYDROPODOPHYLLOTOXIN] displayed a median lethal concentration (LC50) in [1] of 255 mg/L (≈ 621 µM). Also, the EC50 with P388 was above 5 mg/L; in the series with A-431 it was above 20 mg/L; in series [9] it was 15.2 mg/L (≈ 37 µM); with Col2, 8.9 mg/L (≈ 21.7 µM); in the series with HT, 9.7 mg/L (≈ 23.6 µM); in series [10], 13 mg/L (≈ 31.7 µM). The EC50 in the series with LNCaP is 11.7 mg/L (≈ 28.5 µM); in the series with Lu1 it was 10.6 mg/L (≈ 25.8 µM); in series [11] it was above 20 mg/L; with ZR-75-1, above 20 mg/L; with KB, 5 mg/L (≈ 12.2 µM). Further, the Activity worked out at 100% in series [2]; 100% in series [3]; 0% in [4]; 0% in [5]; 0% in [6]; 0% in [7]. Further, in [8], the Activity is 0%.

For `COc1cc([C@@H]2c3cc4c(cc3C[C@H]3COC(=O)[C@@H]32)OCO4)cc(OC)c1OC` [DESOXYPODOPHYLLOTOXIN], the EC50 in the series with P388 is 0.002 mg/L (≈ 0.00502 µM); in the series with A-431, 4.3 mg/L (≈ 10.8 µM); in series [9], 0.001 mg/L (≈ 0.00251 µM); in the series with Col2 it was 0.01 mg/L (≈ 0.0251 µM); with HT, 0.003 mg/L (≈ 0.00753 µM); in series [10] it was 0.06 mg/L (≈ 0.151 µM). In addition, the EC50 is 0.01 mg/L (≈ 0.0251 µM) in the series on LNCaP; 0.002 mg/L (≈ 0.00502 µM) with Lu1; 0.001 mg/L (≈ 0.00251 µM) in series [11]; 2 mg/L (≈ 5.02 µM) in the series on ZR-75-1; 0.05 mg/L (≈ 0.125 µM) with KB. Also, the Activity in [2], in series [3], in series [4], in series [5], in [6] and in series [7] was 100% throughout. Besides, the Activity in series [8] is listed as 0%.

`COc1cc(-c2c3c(cc4cc5c(cc24)OCO5)COC3=O)cc(OC)c1OC` [DEOXYDEHYDROPODOPHYLLOTOXIN] displayed a median lethal concentration (LC50) in series [1] above 500 mg/L. Further, the EC50 in the series on P388 is above 5 mg/L; with A-431, 6.2 mg/L (≈ 15.7 µM); in series [9], above 20 mg/L; in the series with Col2 it was 16.7 mg/L (≈ 42.3 µM); with HT, above 20 mg/L; in series [10], above 20 mg/L. For the same compound, the EC50 with LNCaP is 11.6 mg/L (≈ 29.4 µM); in the series with Lu1 it was 18.8 mg/L (≈ 47.7 µM); in [11], above 20 mg/L; in the series with ZR-75-1, above 20 mg/L; in the series on KB, 11.4 mg/L (≈ 28.9 µM). For the same compound, the Activity in series [2] was found to be 100%; in [3] it was 0%; in series [4], 0%; in series [5] it was 0%.

Turning to `COc1cc([C@@H]2c3cc4c(cc3C[C@H]3COC(=O)[C@H]32)OCO4)cc(OC)c1OC` [DEOXYPICROPODOPHYLLIN], the median lethal concentration (LC50) in series [1] turned out to be 142 mg/L (≈ 355 µM). The EC50 with P388 was 0.1 mg/L (≈ 0.251 µM); in the series with A-431, above 20 mg/L; in series [9], 2.1 mg/L (≈ 5.27 µM); in the series on Col2, 0.3 mg/L (≈ 0.753 µM); with HT, 0.2 mg/L (≈ 0.502 µM); in series [10], 0.7 mg/L (≈ 1.76 µM). The EC50 worked out at 0.2 mg/L (≈ 0.502 µM) in the series with LNCaP; 0.09 mg/L (≈ 0.226 µM) in the series on Lu1; 0.1 mg/L (≈ 0.251 µM) in series [11]; 0.6 mg/L (≈ 1.51 µM) in the series with ZR-75-1; 0.1 mg/L (≈ 0.251 µM) with KB. The Activity in [2] is reported as 100%; in series [3], 100%; in [4] it was 100%; in series [5], 100%; in series [6], 0%; in series [7] it was 0%. The Activity in series [8] worked out at 0%.

For the compound `COc1cc([C@@H]2c3cc4c(cc3[C@H](O)[C@H]3COC(=O)[C@H]23)OCO4)cc(OC)c1OC` [PODOFILOX], the LC50 in [1] came to 0.2 mg/L (≈ 0.483 µM). Besides, the EC50 in the series on P388 was 0.003 mg/L (≈ 0.00724 µM); with A-431 it was 0.03 mg/L (≈ 0.0724 µM); in [9] it was 0.03 mg/L (≈ 0.0724 µM); in the series with Col2, 0.005 mg/L (≈ 0.0121 µM); in the series with HT, 0.003 mg/L (≈ 0.00724 µM); in [10] it was 0.06 mg/L (≈ 0.145 µM). For the same compound, the EC50 with LNCaP is 0.04 mg/L (≈ 0.0965 µM); with Lu1, 0.008 mg/L (≈ 0.0193 µM); in [11], 0.004 mg/L (≈ 0.00965 µM); in the series with ZR-75-1, 0.4 mg/L (≈ 0.965 µM); with KB, 0.08 mg/L (≈ 0.193 µM). Also, the Activity in [2], in series [3], in series [4], in series [5], in series [6] and in [7] was 100% each time. Besides, in [8], the Activity is 0%.

Turning to `COc1cc(-c2c3c(cc4c(OC)c5c(cc24)OCO5)COC3=O)cc(OC)c1OC`, the LC50 in series [1] was 435 mg/L (≈ 1020 µM). Also, the EC50 was 1.8 mg/L (≈ 4.24 µM) in the series with P388; above 20 mg/L with A-431; 2.9 mg/L (≈ 6.83 µM) in [9]; 3.2 mg/L (≈ 7.54 µM) in the series with Col2; 3.4 mg/L (≈ 8.01 µM) in the series on HT; 4.2 mg/L (≈ 9.9 µM) in [10]. In addition, the EC50 with LNCaP was 3.2 mg/L (≈ 7.54 µM); in the series with Lu1 it was 4.3 mg/L (≈ 10.1 µM); in series [11] it was 5.9 mg/L (≈ 13.9 µM); in the series on ZR-75-1, above 20 mg/L; with KB, 2.2 mg/L (≈ 5.18 µM). In addition, the Activity in [2] came out at 100%; in [3], 100%; in [4] it was 100%; in series [5], 0%; in series [6] it was 0%; in series [7] it was 0%. Also, in series [8], the Activity is 0%.

Regarding `COc1cc(-c2c3c(c(O)c4c(OC)c5c(cc24)OCO5)COC3=O)cc(OC)c1OC`, in [1], the LC50 was above 500 mg/L. Besides, the EC50 turned out to be 4 mg/L (≈ 9.08 µM) with P388; 6.2 mg/L (≈ 14.1 µM) in the series with A-431; 7.6 mg/L (≈ 17.3 µM) in [9]; 12.8 mg/L (≈ 29.1 µM) in the series on Col2; 15.6 mg/L (≈ 35.4 µM) in the series on HT; 8.7 mg/L (≈ 19.8 µM) in [10]. Also, the EC50 is 11.6 mg/L (≈ 26.3 µM) with LNCaP; 11.7 mg/L (≈ 26.6 µM) in the series on Lu1; 16.3 mg/L (≈ 37 µM) in [11]; above 20 mg/L in the series on ZR-75-1; 6 mg/L (≈ 13.6 µM) in the series on KB. Also, the Activity in series [2] stood at 100%; in series [3], 100%; in [4], 0%; in series [5], 0%; in series [6] it was 0%; in series [7], 0%. In [8], the Activity is recorded as 0%.
